Measured values published in ChEMBL document CHEMBL1687781, “Comparative biochemical and computational study of the role of naturally occurring mutations at Ambler positions 104 and 170 in GES β-lactamases” (Antimicrob Agents Chemother, 2010).
≈ marks a conversion by molar mass, not a printed value.

Legend:
[1] = Ratio of Kcat to Km for Beta-lactamase GES-6 K104, S170 mutant
Procedure, shortened: (§1)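 Purified GES enzymes, released by mild sonication in 20 mM Tris pH 8.0, then Q-Sepharose and S-Sepharose chromatography, >95% pure by SDS-PAGE, in 50 mM KPi pH 7.6. Protein measured by Bradford. β-Lactam substrates hydrolysed at various concentrations, 25°C, in 50 mM NaCl, 50 mM MOPS pH 7.0.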

[2] = Activity of Beta-lactamase GES-7 K104, G170 mutant; procedure, shortened: as §1
[3] = Ratio of Kcat to Km for Beta-lactamase GES-2 E104, N170 mutant; procedure, shortened: as §1
[4] = Ratio of Kcat to Km for Beta-lactamase GES-1 E104, G170 mutant; procedure, shortened: as §1
[5] = Activity of Beta-lactamase GES-5 E104, S170 mutant; procedure, shortened: as §1
[6] = Activity of Beta-lactamase GES-13 K104, N170 mutant; procedure, shortened: as §1
[7] = Ratio of Kcat to Km for Beta-lactamase GES-7 K104, G170 mutant; procedure, shortened: as §1
[8] = Activity of Beta-lactamase GES-6 K104, S170 mutant; procedure, shortened: as §1
[9] = Activity of Beta-lactamase GES-1 E104, G170 mutant; procedure, shortened: as §1
[10] = Activity of Beta-lactamase GES-2 E104, N170 mutant; procedure, shortened: as §1
[11] = Ratio of Kcat to Km for Beta-lactamase GES-13 K104, N170 mutant; procedure, shortened: as §1
[12] = Ratio of Kcat to Km for Beta-lactamase GES-5 E104, S170 mutant; procedure, shortened: as §1
Escherichia coli [13] = assay: Antimicrobial activity against Escherichia coli DH5[alpha] transformed with pAC-ges1 plasmid encoding Beta-lactamase GES-1 E104, G170 mutant in presence of clavulanic acid at compound/inhibitor ratio of 2:1 by Etest method; type: functional
Procedure, shortened: (§2)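 E. coli DH5α host, either untransformed or carrying pACYC184-based clones of the GES variant genes. MICs of penicillin–clavulanate combinations were read by Etest following the manufacturer's recommendations, with penicillin and inhibitor at a 2:1 ratio.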

Escherichia coli [14] = assay: Antimicrobial activity against Escherichia coli DH5[alpha] transformed with pAC-ges1 plasmid encoding Beta-lactamase GES-7 K104, G170 mutant in presence of clavulanic acid at compound/inhibitor ratio of 2:1 by Etest method; type: functional; procedure, shortened: as §2
Escherichia coli [15] = assay: Antimicrobial activity against Escherichia coli DH5[alpha] transformed with pAC-ges1 plasmid encoding Beta-lactamase GES-5 E104, S170 mutant in presence of clavulanic acid at compound/inhibitor ratio of 2:1; type: functional; procedure, shortened: as §2
Escherichia coli [16] = assay: Antimicrobial activity against Escherichia coli DH5[alpha] transformed with pAC-ges1 plasmid encoding Beta-lactamase GES-6 K104, S170 mutant in presence of clavulanic acid at compound/inhibitor ratio of 2:1 by Etest method; type: functional; procedure, shortened: as §2
Escherichia coli [17] = assay: Antimicrobial activity against Escherichia coli DH5[alpha] transformed with pAC-ges1 plasmid encoding Beta-lactamase GES-13 K104, N170 mutant in presence of clavulanic acid at compound/inhibitor ratio of 2:1 by Etest method; type: functional; procedure, shortened: as §2
Escherichia coli [18] = assay: Antimicrobial activity against Escherichia coli DH5[alpha] in presence of clavulanic acid at compound/inhibitor ratio of 2:1 by Etest method; type: functional; procedure, shortened: as §2
Escherichia coli [19] = assay: Antimicrobial activity against Escherichia coli DH5[alpha] transformed with pAC-ges1 plasmid encoding Beta-lactamase GES-2 E104, N170 mutant in presence of clavulanic acid at compound/inhibitor ratio of 2:1 by Etest method; type: functional; procedure, shortened: as §2
Escherichia coli [20] = assay: Antimicrobial activity against Escherichia coli DH5[alpha] transformed with pAC-ges1 plasmid encoding Beta-lactamase GES-2 E104, N170 mutant by Etest method; type: functional
Escherichia coli [21] = assay: Antimicrobial activity against Escherichia coli DH5[alpha] transformed with pAC-ges1 plasmid encoding Beta-lactamase GES-7 K104, G170 mutant by Etest method; type: functional
Escherichia coli [22] = assay: Antimicrobial activity against Escherichia coli DH5[alpha] transformed with pAC-ges1 plasmid encoding Beta-lactamase GES-13 K104, N170 mutant by Etest method; type: functional
Escherichia coli [23] = assay: Antimicrobial activity against Escherichia coli DH5[alpha] transformed with pAC-ges1 plasmid encoding Beta-lactamase GES-5 E104, S170 mutant by Etest method; type: functional
Escherichia coli [24] = assay: Antimicrobial activity against Escherichia coli DH5[alpha] transformed with pAC-ges1 plasmid encoding Beta-lactamase GES-6 K104, S170 mutant by Etest method; type: functional
Escherichia coli [25] = assay: Antimicrobial activity against Escherichia coli DH5[alpha] transformed with pAC-ges1 plasmid encoding Beta-lactamase GES-1 E104, G170 mutant by Etest method; type: functional
Escherichia coli [26] = assay: Antimicrobial activity against Escherichia coli DH5[alpha] by Etest method; type: functional

SMILES: CC1(C)S[C@@H]2[C@H](NC(=O)Cc3ccccc3)C(=O)N2[C@H]1C(=O)O
- kcat/Km [1]: 0.42 µM⁻¹ s⁻¹
- Km [2]: 39 µM
- kcat [2]: 14.2 s⁻¹
- kcat/Km [3]: 0.07 µM⁻¹ s⁻¹
- kcat/Km [4]: 0.26 µM⁻¹ s⁻¹
- Km [5]: 88.9 µM
- kcat [5]: 28.6 s⁻¹
- Km [6]: 139 µM
- kcat [6]: 13.5 s⁻¹
- kcat/Km [7]: 0.36 µM⁻¹ s⁻¹
- Km [8]: 64.2 µM
- kcat [8]: 27.2 s⁻¹
- Km [9]: 120 µM
- kcat [9]: 30.5 s⁻¹
- Km [10]: 87.6 µM
- kcat [10]: 5.75 s⁻¹
- kcat/Km [11]: 0.1 µM⁻¹ s⁻¹
- kcat/Km [12]: 0.32 µM⁻¹ s⁻¹

SMILES: CC1(C)S[C@@H]2[C@H](NC(=O)[C@H](N)c3ccc(O)cc3)C(=O)N2[C@H]1C(=O)O [AMOXICILLIN]
- MIC (Escherichia coli [13]): 8 µg/mL
- MIC (Escherichia coli [14]): 32 µg/mL
- MIC (Escherichia coli [15]): 16 µg/mL
- MIC (Escherichia coli [16]): 32 µg/mL
- MIC (Escherichia coli [17]): 3 µg/mL
- MIC (Escherichia coli [18]): 2 µg/mL
- MIC (Escherichia coli [19]): 3 µg/mL

SMILES: CC1(C)S[C@@H]2[C@H](NC(=O)[C@H](N)c3ccccc3)C(=O)N2[C@H]1C(=O)O [AMPICILLIN]
- MIC (Escherichia coli [20]): > 256 µg/mL
- MIC (Escherichia coli [21]): > 256 µg/mL
- MIC (Escherichia coli [22]): > 256 µg/mL
- MIC (Escherichia coli [23]): > 256 µg/mL
- MIC (Escherichia coli [24]): > 256 µg/mL
- MIC (Escherichia coli [25]): > 256 µg/mL

SMILES: C[C@H]1[C@H](NC(=O)/C(=N\OC(C)(C)C(=O)O)c2csc(N)n2)C(=O)N1S(=O)(=O)O [AZTREONAM]
- MIC (Escherichia coli [20]): 0.032 µg/mL (≈ 0.0735 µM)
- MIC (Escherichia coli [21]): 2 µg/mL (≈ 4.59 µM)
- Km [2]: 241 µM
- kcat [2]: 45.5 s⁻¹
- MIC (Escherichia coli [22]): 2 µg/mL (≈ 4.59 µM)
- MIC (Escherichia coli [23]): 0.032 µg/mL (≈ 0.0735 µM)
- Km [6]: 405 µM
- kcat [6]: 35.6 s⁻¹
- MIC (Escherichia coli [24]): 0.094 µg/mL (≈ 0.216 µM)
- kcat/Km [7]: 0.19 µM⁻¹ s⁻¹
- kcat/Km [11]: 0.09 µM⁻¹ s⁻¹
- MIC (Escherichia coli [25]): 0.094 µg/mL (≈ 0.216 µM)

SMILES: CO/N=C(\C(=O)N[C@@H]1C(=O)N2C(C(=O)O)=C(COC(C)=O)CS[C@H]12)c1csc(N)n1 [CEFOTAXIME]
- MIC (Escherichia coli [20]): 0.75 µg/mL (≈ 1.65 µM)
- MIC (Escherichia coli [26]): 0.032 µg/mL (≈ 0.0703 µM)
- MIC (Escherichia coli [21]): 1.5 µg/mL (≈ 3.29 µM)
- kcat/Km [1]: 0.05 µM⁻¹ s⁻¹
- Km [2]: 81.6 µM
- kcat [2]: 31.4 s⁻¹
- kcat/Km [3]: 0.14 µM⁻¹ s⁻¹
- kcat/Km [4]: 0.37 µM⁻¹ s⁻¹
- MIC (Escherichia coli [22]): 3 µg/mL (≈ 6.59 µM)
- Km [5]: 133 µM
- kcat [5]: 3.55 s⁻¹
- MIC (Escherichia coli [23]): 0.125 µg/mL (≈ 0.274 µM)
- Km [6]: 63.4 µM
- kcat [6]: 69 s⁻¹
- MIC (Escherichia coli [24]): 0.125 µg/mL (≈ 0.274 µM)
- kcat/Km [7]: 0.38 µM⁻¹ s⁻¹
- Km [8]: 95.6 µM
- kcat [8]: 5.1 s⁻¹
- Km [9]: 152 µM
- kcat [9]: 56.8 s⁻¹
- Km [10]: 261 µM
- kcat [10]: 37.2 s⁻¹
- kcat/Km [11]: 1.09 µM⁻¹ s⁻¹
- kcat/Km [12]: 0.03 µM⁻¹ s⁻¹
- MIC (Escherichia coli [25]): 1 µg/mL (≈ 2.2 µM)

SMILES: CO[C@@]1(NC(=O)Cc2cccs2)C(=O)N2C(C(=O)O)=C(COC(N)=O)CS[C@@H]21 [CEFOXITIN]
- MIC (Escherichia coli [20]): 3 µg/mL (≈ 7.02 µM)
- MIC (Escherichia coli [26]): 2 µg/mL (≈ 4.68 µM)
- MIC (Escherichia coli [21]): 3 µg/mL (≈ 7.02 µM)
- kcat/Km [1]: 0.15 µM⁻¹ s⁻¹
- MIC (Escherichia coli [22]): 3 µg/mL (≈ 7.02 µM)
- Km [5]: 221 µM
- kcat [5]: 7.5 s⁻¹
- MIC (Escherichia coli [23]): 16 µg/mL (≈ 37.4 µM)
- MIC (Escherichia coli [24]): 48 µg/mL (≈ 112 µM)
- Km [8]: 82.3 µM
- kcat [8]: 12.1 s⁻¹
- kcat/Km [12]: 0.03 µM⁻¹ s⁻¹
- MIC (Escherichia coli [25]): 3 µg/mL (≈ 7.02 µM)
